Data published in PubChem BioAssay AID492988 (Johns Hopkins Ion Channel Center, 2010).
Records with an inconclusive call do not appear. Activity calls are given as the source filed them.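 The calls were made as follows: active = duplicate-averaged calcium signal falling below the mean of the agonist-only control wells less 5 SD; inactive = the rest, inconclusive results apart.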

System: Transient receptor potential cation channel subfamily C member 4 (TRPC4beta), mouse
Assay: TRPC4 channel inhibitors, SAR follow-up, cell-based, HEK293 TRPC4beta/mu-opioid, Fluo-4 calcium flux, single concentration (AID 492988)
Conditions: DAMGO-evoked Fluo4 calcium flux, at 10 µM, active compounds read high
Summary of the method: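 System: HEK293 with TRPC4beta and mu-opioid receptor; also added: DAMGO, submaximal then ECmax; compound dosing: one concentration; times: 110 s compound preincubation, 110 s submaximal DAMGO exposure; detection: Fluo4 Ca2+ fluorescence; read-out: peak-minus-trough fluorescence over baseline, integrated ratio, mean % inhibition; replicates: duplicate wells per compound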

Row | SMILES | inhibition
1 | Cc1ccnc(N2CCCC2)c1 | 44.1%
2 | Cc1cc(N2CCCC2)nc2ccccc12 | 84.9%
3 | Cc1ccnc(N2CCCCC2)n1 | 38.2% (inactive)
4 | Cc1cc(N2CCN(C)CC2)nc2ccccc12 | -157% (inactive)
5 | Cc1cc(N2CCC[C@@H]2C)nc2ccccc12 | 90%
6 | Cc1cc(N2CCC(C)CC2)nc2ccccc12 | 91.6%
7 | c1ccc(-c2cc(N3CCCC3)nc3ccccc23)cc1 | 79.9%
8 | Cc1cc(N2CCN(c3ncccn3)CC2)nc2ccccc12 | 6.42% (inactive)
9 | Cc1cc(N2CCC(N3CCOCC3)CC2)nc2ccccc12 | 11.7% (inactive)
10 | Cc1cc(N2CCN(c3ccccc3C#N)CC2)nc2ccccc12 | 42% (inactive)
11 | Cc1cc(N2CCNCC2)nc2ccccc12 | -292% (inactive)
12 | FC(F)(F)c1cc(N2CCCC2)nc2ccccc12 | -10.6% (inactive)
13 | Cc1cc(N(C)CCN(C)C)nc2ccccc12 | -249% (inactive)
14 | Cc1cc(N2CCCCC2)nc2ccccc12 | 90%
15 | CCc1ccc2nc(N3CCCC3)cc(C)c2c1 | 91.5%
16 | Cc1cc(N2CCOc3ccccc32)nc2ccccc12 | 63%
17 | FC(F)(F)c1cc(N2CCCCC2)nc2ccccc12 | 39.7% (inactive)
18 | c1ccc(-c2cc(N3CCCCC3)nc3ccccc23)cc1 | 55.9%
19 | Cc1ccc2nc(N3CCCC3)cc(C)c2c1 | 93%
20 | Cc1cc(N2CCN(c3ccncc3)CC2)nc2ccccc12 | 29.5% (inactive)
21 | COc1ccccc1N1CCN(c2cc(C)c3ccccc3n2)CC1 | 72.2%
22 | Cc1cc(N2CCCC2)nc2ccc(F)cc12 | 91.3%
23 | COc1ccc(N2CCN(c3cc(C)c4ccccc4n3)CC2)cc1 | -82.8% (inactive)

Next, values leading:

Row | inhibition | SMILES
24 | 70.1% | Cc1cc(N2CCCC2)nc2c(C)cccc12
25 | 38% (inactive) | Cc1ccnc(N2CCCC2)n1
26 | 32.4% (inactive) | Cc1cc(N2CC(C)CC(C)C2)nc2ccccc12 (centres undefined)
27 | 69.3% | Cc1cc(N2CCCC(O)C2)nc2ccccc12 (centres undefined)
28 | 42.6% | Cc1cc(N2CCOCC2)nc2ccccc12
29 | 61.2% | CCN(CC)c1cc(C)c2ccccc2n1
30 | -51.3% (inactive) | Cc1cc(N2CCN(CC3CCCO3)CC2)nc2ccccc12 (centres undefined)
31 | 46.4% | Cc1cc(N2CCCCC2)nc2c(C)cccc12
32 | 50.8% | Cc1ccnc(N2CCCCC2)c1
33 | 72.9% | Cc1cc(N2CCCCC2)nc2ccc(F)cc12
34 | 24.5% (inactive) | COCCN(C)c1cc(C)c2ccccc2n1
